Mdm2 MdmX PPI: human Mdm2/MdmX binding inhibition. actives 3% (n = 330,000). SaOS-2 split-luciferase Mdm2/MdmX complementation, luminescence. inhibition, % at 8 µM. O15151+Q00987;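 active means inhibition of at least 50% at 8 µM in the primary screen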
CSC inhib: cancer stem cell inhibition | cancer stem cell-like cells viability, luminescence | inhibition, % at 7.5 µM | actives 1.1% (n = 300,000); in the data active means inhibition above about 75%; inconclusive means no clear call, values can overlap the other calls; tested in HMLE shEcad cells
Calb FLC: C. albicans growth modulation with fluconazole. C. albicans CaCi-2 (fluconazole-resistant clinical isolate) + fluconazole, Alamar Blue growth, 48 h. growth inhibition, % (concentration not given with the values). actives 0.57% (n = 300,000). AID 1979;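 active means growth inhibition above about 58% in most replicates, limit read from the data, passing the limit was not always enough; inconclusive means exactly half the replicates above a set limit; inactive means most replicates below a set limit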;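 further: all wells also contain fluconazole at 8 µg/ml as a sub-toxic cotreatment; 0% = median of DMSO wells and 100% = median of geldanamycin control wells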
NLRP3 yeast inh: NALP3 inhibition in yeast | Yeast reconstituted NLRP3/ASC/caspase-1, beta-gal luminescence, 24 h | inhibition, % at 10 µM | actives 0.39% (n = 330,000);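 active means inhibition of 50% or more; inactive means inhibition below 50%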;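 further: plate controls were induced DMSO wells for no effect and uninduced yeast grown without galactose for full effect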
T cruzi repl: T. cruzi replication inhibition; AID 1885; inhibition, % (concentration not given with the values); T. cruzi beta-gal in NIH3T3, luminescence, 90 h; actives 1.4% (n = 300,000);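 active means mean inhibition across valid replicates above about 55%, limit read from the data; inconclusive means mean below that limit but half or more replicates reach it; inactive means mean below it, under half of replicates reach it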;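 further: signal also drops with host cell toxicity which is not excluded here; 0% = plate median of DMSO wells and 100% = zero luminescence signal; higher percent means less beta-gal luminescence so fewer parasites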
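System: mouse NIH/3T3 fibroblasts infected with β-gal-expressing T. cruzi Tulahuen C4 / Input: NIH/3T3 cells, 5,000 per well / Buffer or medium: Low-serum DMEM with 2% FBS / Probe or stimulus: 5000 reporter trypomastigotes per well / Schedule: ≥90 h infection period, 3 h prior cell attachment / Measured by: GalScreen luminescence, 60 min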
Beta apoptosis: beta cell apoptosis inhibition. AID 435005. actives 0.8% (n = 300,000). INS-1E cytokine-induced death, ATP luminescence, 48 h; percent of positive-control rescue, neutral wells zero. protection from apoptosis, % (test concentration not listed);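 active means Every replicate reaches about 75%, or at least half do and their mean reaches it too, limit read from the data; inconclusive means At least half of replicates reach the limit but their mean does not; inactive means Under half of replicates reach the limit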;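 further: 0% = cytokine-treated negative control wells and 100% = positive control rescue; higher means more ATP so stronger rescue from cytokine killing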
Numbers without * were called inactive; ? = inconclusive; . = no result given; ! = repeats disagree. Only some compounds are listed: those with a hit (about 5.3% of all), similar ones and a draw of the others.

SMILES	Mdm2 MdmX PPI	CSC inhib	Calb FLC	NLRP3 yeast inh	T cruzi repl	Beta apoptosis
O=C(NNC(=O)C1C2CCC(C2)C1C(=O)O)c1ccc(Br)o1 (configuration not stated)	-15.5	7.0	99.7*	6.2	-0.8	1.3
Cc1ccc(NC(=O)NC2CCCCCCC2)c(C)c1	-7.8	-0.9	112.3*	15.1	.	3.8
COC(=O)N/N=C/c1ccc(-c2cc(Cl)cc(Cl)c2)o1	16.7	1.0	78.9*	21.9	25.1	-1.6
O=C(Nc1nc2ccccc2c(=O)s1)c1ccco1	-4.4	-5.4	-0.5	26.0	-16.8	-3.8
c1ccc(CSc2ccc(-c3ccccn3)nn2)cc1	7.5	86.2*	0.6	35.7	57.8*	86.6*
Cc1ccc(C(=O)Nc2ccc(N3CCOCC3)c3nonc23)cc1[N+](=O)[O-]	44.7	.	31.5	18.9	12.2	0.5
CC(=O)Nc1ccc(-c2cc(-c3ccc(NC(C)=O)cc3)nc(-c3ccc(NC(C)=O)cc3)n2)cc1	-4.7	5.2	8.1	-11.4	3.7	-3.1
Cc1ccc(-n2c(-c3ccc(Cl)cc3)c[n+]3c2CCC3)cc1	30.4	16.4	4.9	2.4	31.0	71.8
Cc1cccc(NC(=S)N(CCN(C)C)C(C)c2ccccn2)c1 (configuration not stated)	14.5	-17.8	-8.9	-6.4	0.7	-3.9
CCCN1C(=O)C(O)(C/C(C)=N/O)c2ccccc21 (configuration not stated)	17.6	0.8	15.7	5.1	-12.6	1.9
COc1ccc(C)cc1S(=O)(=O)n1cnc2ccccc21	37.4	-8.4	1.6	5.1	12.0	-5.2
COc1ccc(N2CCN(c3ncnc4scc(-c5ccc(C)cc5)c34)CC2)cc1	18.3	51.8	-6.4	16.3	57.8*	21.1
CCCCN(C)C(=O)c1sc2ncn(CC)c(=O)c2c1C	34.7	0.3	-0.8	21.5	-6.8	-1.8
O=C(c1ccco1)N(CCCN1CCOCC1)c1nc(-c2ccc(F)cc2)cs1	-1.4	1.4	-16.5	39.1	68.8*	6.9
O=S(=O)(Cc1cc(Sc2ccc(Cl)cc2)nc(-c2ccccc2)n1)c1ccccc1	21.0	-4.3	-9.6	12.7	54.6*	6.2
CCn1c(C)nc2cc(-c3nnc(-c4c(-c5ccccc5)noc4C)o3)ccc21	5.0	38.5	15.2	12.0	30.8	113.4*
O=C(N/N=C/C=C\c1ccccc1[N+](=O)[O-])c1ccncc1	21.5	0.2	-1.9	12.0	-17.8	.
Cc1ccc(OCC(=O)N(Cc2ccco2)C2CCS(=O)(=O)C2)cc1 (configuration not stated)	10.8	-12.6	30.6	8.7	-6.2	0.0
COc1cc(COCC(O)CN2CCN(CCN3C(=O)c4cccc5cccc(c45)C3=O)CC2)cc(OC)c1OC (configuration not stated)	-14.9	-20.8	-13.1	-4.2	-51.6	19.2
COc1ccc2cc(CN(Cc3cccnc3)Cc3nnnn3Cc3ccccc3)c(=O)[nH]c2c1	-1.2	17.2	8.7	-6.7	62.2*	-5.6
Cc1ccc2cc(CN(C(=O)c3ccco3)c3cccc(C)c3C)c(=O)[nH]c2c1	6.2	-7.0	6.6	-7.7	7.9	5.2
Cc1cccc(C)c1OCCCCN1CCCCC1	24.9	3.8	-5.7	7.4	-10.3	-4.0
CCN(CC)CCN(C(=O)CCS(=O)(=O)c1ccccc1)c1nc2cc(C)cc(C)c2s1	8.2	-2.3	5.9	5.3	72.3*	15.3
Oc1cccc(Nc2ncnc3c2oc2ccccc23)c1	-13.3	39.8	90.9*	16.3	-4.4	6.6
O=C1C(Cl)=C(NCc2cccnc2)C(=O)c2ccccc21	14.0	24.0	-5.7	1.5	24.9	83.6*
SMILES	Mdm2 MdmX PPI	CSC inhib	Calb FLC	NLRP3 yeast inh	T cruzi repl	Beta apoptosis
C[C@H](NC(=O)c1ncn(Cc2ccccc2)c1C(=O)N[C@@H](C)c1ccccc1)c1ccccc1	30.6	35.1	.	11.2	.	10.1
CN1CCN(c2ccc(S(=O)(=O)N3CCCCC3)cc2NC(=O)COc2ccc(F)cc2)CC1	10.3	-3.7	-9.5	17.5	64.4*	9.0
CCNC(=S)NNC(=O)c1cc(-c2ccccc2C)nc2ccccc12	-6.7	4.4	99.1*	14.3	12.8	15.7
O=C(O)c1ccc(N=N/C(=N\Nc2ccc(C(=O)O)cc2)c2ccccc2)cc1	5.5	15.3	0.5	32.7	-3.4	19.3
O=C(COC(=O)Cc1c(F)cccc1Cl)NC(=O)c1ccccc1	25.7	.	-4.1	6.7	-12.9	-2.0
O=C(CCc1ccccc1)Nc1cccnc1Cl	-0.4	-5.9	-0.6	12.7	-2.2	-0.9
CN(C)S(=O)(=O)c1cccc(CSCc2cccc(S(=O)(=O)N(C)C)c2)c1	1.6	9.2	-7.8	-54.0	2.3	107.6*
CN1CCN(C(CNC(=O)c2ccc(Br)o2)c2ccc(F)cc2)CC1 (configuration not stated)	9.2	-15.5	-10.8	19.1	61.6*	5.7
COc1ccc(Nc2nnc(SCC(=O)NC3CC3)s2)cc1	-8.0	-23.1	.	-9.1	.	-1.0
O=C(NCc1ccc(Cl)cc1)C1CCC(CNc2c(N3CCCCC3)c(=O)c2=O)CC1 (configuration not stated)	-25.2	-5.0	13.5	0.5	2.4	-0.1
Oc1c(Cl)cc(CN2CCCCC2)c2cccnc12	45.6	87.0*	-8.2	-3.5	53.1	111.2*
Cc1cc(C)c2c(=O)[nH]c(SCC(=O)Nc3cccc(S(=O)(=O)N(C)C)c3)nc2n1	29.1	.	.	11.2	.	0.6
COc1cc(NC(=O)c2ccco2)c(OC)cc1NC(=O)Nc1cccc(Cl)c1	-0.7	3.9	-1.1	9.1	57.0*	1.3
COc1ccc(CNC(=O)COC(=O)CC2CCCC2)cc1	-6.7	-1.6	14.2	6.0	2.6	-1.5
C=CCN1CCN(C(c2cc(OC)ccc2OC)c2nnnn2CC2CCCO2)CC1 (configuration not stated)	5.9	-14.9	-0.5	9.1	1.3	-1.8
Cc1ccc(C2=CC(c3ccc(N(C)C)cc3)n3nnnc3N2)cc1 (configuration not stated)	-22.3	1.3	15.4	11.5	8.1	108.3*
CCOC(=O)Nc1ccc2c(c1)N(C(=O)CCN1CCOCC1)c1ccccc1S2	8.7	8.3	19.7	14.2	67.8*!	0.4
CCCOc1cccc(-c2cc(C(=O)NNC(=S)NCC)c3ccccc3n2)c1	-40.0	-0.6	83.7*	6.3	7.5	27.6
O=C(N/N=C/c1ccc(-c2cccc(C(F)(F)F)c2)o1)c1cccc(F)c1	42.5	58.0	-16.4	-15.3	68.8*	5.2
Cc1ccccc1NS(=O)(=O)c1ccc(Cl)cc1	-3.4	-10.9	-12.2	16.6	-4.3	-0.7
Cc1cc(C)c(CSc2ncc(-c3ccc([N+](=O)[O-])cc3)[nH]2)c(C)c1	48.5	62.7	-2.4	30.2	58.4*	6.6
CCOc1ccc2[nH]c(=O)c(CN(Cc3cccs3)Cc3nnnn3C(C)(C)CC)cc2c1	21.5	33.8	-2.4	16.3	58.5*	-29.8

High-throughput results as filed in PubChem BioAssay.
